Laboratory results taken from ChEMBL document CHEMBL3351225, “Design, synthesis, and structure-activity and structure-pharmacokinetic relationship studies of novel [6,6,5] tricyclic fused oxazolidinones leading to the discovery of a potent, selective, and orally bioavailable FXa inhibitor” (J Med Chem, 2014).

Key:
Plasma [1] = assay: Anticoagulant activity in citrated rabbit plasma assessed as drug concentration required to double plasma clotting time preincubated for 10 mins at 37 degC by coagulometry; assay type: functional, Oryctolagus cuniculus
Procedure, shortened: (§1)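 Test compound or DMSO added to citrated rabbit plasma (3.8% sodium citrate, 10:90 v/v) and preincubated 10 min at 37 °C. PT and aPTT clotting times measured on a coagulometer with commercial kits. Activity expressed as the concentration needed to double plasma clotting time (CT2, μM).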

Plasma [2] = assay: Anticoagulant activity in citrated rabbit plasma assessed as activated partial thromboplastin time preincubated for 10 mins at 37 degC by coagulometry; assay type: functional, Oryctolagus cuniculus; procedure, shortened: as §1
[3] = AUC (0 to infinity) in Sprague-Dawley rat at 9 mg/kg, po; assay type: ADME, organism-based; design: time infinity, dose 9 mg/kg, route oral; conditions: plasma
Procedure, shortened: (§2)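 Male Sprague-Dawley rats, 200−220 g, four per group. Vehicle was 5% DMSO + 5% Tween-80 in 90% saline. The reference drug was given in 10% DMSO + 10% Tween-80 + 80% PEG400 (40% solution in saline). Serial retrobulbar vein samples were quantified by LC-MS. Parameters came from noncompartmental analysis of mean plasma concentrations.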

[4] = AUC (0 to infinity) in Sprague-Dawley rat at 4.5 mg/kg, iv; assay type: ADME, organism-based; design: time infinity, dose 4.5 mg/kg, route intravenous; conditions: plasma; procedure, shortened: as §2
[5] = Plasma clearance in Sprague-Dawley rat at 4.5 mg/kg, iv; assay type: ADME, organism-based; design: dose 4.5 mg/kg, route intravenous; procedure, shortened: as §2
[6] = Oral bioavailability in Sprague-Dawley rat at 9 mg/kg; assay type: ADME, organism-based; conditions: in vivo; procedure, shortened: as §2
Coagulation factor X = Coagulation factor X (Homo sapiens, UniProt P00742); assay: Inhibition of human factor 10a using N-Z-D-Arg-Gly-Arg-pNA, S-2765 chromogenic substrate
Chain of Coagulation factor X (P00742 41-179 limits assumed): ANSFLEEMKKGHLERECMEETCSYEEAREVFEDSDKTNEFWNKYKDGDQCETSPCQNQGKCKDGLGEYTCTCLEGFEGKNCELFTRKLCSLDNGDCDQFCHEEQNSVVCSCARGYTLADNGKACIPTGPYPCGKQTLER
Chain of Coagulation factor X (P00742 235-488 limits assumed): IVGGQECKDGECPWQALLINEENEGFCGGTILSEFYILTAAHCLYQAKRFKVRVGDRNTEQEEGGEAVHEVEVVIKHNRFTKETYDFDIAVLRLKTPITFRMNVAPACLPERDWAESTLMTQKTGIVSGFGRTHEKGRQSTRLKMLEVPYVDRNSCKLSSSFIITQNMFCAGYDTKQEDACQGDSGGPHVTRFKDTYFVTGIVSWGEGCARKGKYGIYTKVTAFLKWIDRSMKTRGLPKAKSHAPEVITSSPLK

[7] = Cmax in Sprague-Dawley rat at 9 mg/kg, po; assay type: ADME, organism-based; design: dose 9 mg/kg, route oral; conditions: in vivo; procedure, shortened: as §2
[8] = Tmax in Sprague-Dawley rat at 9 mg/kg, po; assay type: ADME, organism-based; design: dose 9 mg/kg, route oral; conditions: in vivo; procedure, shortened: as §2
[9] = Elimination half life in Sprague-Dawley rat at 9 mg/kg, po; assay type: ADME, organism-based; design: dose 9 mg/kg, route oral; conditions: in vivo, read-out: beta t1/2 (converted); procedure, shortened: as §2
[10] = Elimination half life in Sprague-Dawley rat at 4.5 mg/kg, iv; assay type: ADME, organism-based; design: dose 4.5 mg/kg, route intravenous; conditions: in vivo, read-out: beta t1/2 (converted); procedure, shortened: as §2
[11] = Volume of distribution at steady state in Sprague-Dawley rat at 4.5 mg/kg, iv; assay type: ADME, organism-based; design: dose 4.5 mg/kg, route intravenous; conditions: in vivo, read-out: Vdss; procedure, shortened: as §2

Row | Structure (SMILES) | Activity (Plasma [1]) [µM] | 2aPTT (Plasma [2]) [µM] | AUC(0-inf) [3] [ng·h/mL] | AUC(0-inf) [4] [ng·h/mL] | clearance [5] [mL/min/kg] | bioavailability [6] [%] | IC50 (Coagulation factor X) [nM] | Cmax [7] [ng/mL] | Tmax [8] [h] | half-life [9] [h] | half-life [10] [h] | Vd [11] [L/kg]
1 | O=C(NC[C@@H]1OC(=O)N2c3ccc(N4CCCCC4=O)cc3OC[C@@H]12)c1ccc(Cl)s1 | 0.42 | 1.63 | 28500 | 33600 | 2.28 | 42 | – | – | – | – | – | –
2 | CS(=O)(=O)c1ccccc1-c1ccc2c(c1)OC[C@H]1[C@H](CNC(=O)c3ccc(Cl)s3)OC(=O)N21 | 5.88 | 4.65 | 24500 | 43900 | 1.72 | 27.3 | 37.6 | 6760 | 1 | 1.43 | 0.88 | 0.169
